Values joined by “and” are separate entries in the source; they are usually repeats but may differ in a detail not shown here. Equal values may be shown once. Read-outs that look alike come from different tables or passages of the source.
Tests used:
Jurkat cells [1] = assay: MTT cytotoxicity assay, Jurkat cells; assay type: cell-based, human; settings: 24 h, read-out: IC50 for Jurkat cell proliferation
Summary of the method: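 Jurkat E6-1 cells were grown in RPMI-1640 with L-glutamine, 10% FBS and 1% penicillin-streptomycin at 37 °C and 5% CO2. The test compound was diluted 1:2 serially in medium from a top concentration of 10 or 5 µM. Cells at a final 1 × 10⁶ cells/mL were exposed for 24 h. MTT was added (final 0.45 mg/mL) for 4 h at 37 °C, formazan was dissolved in DMSO, and OD was read at 570 nm. IC50 was taken as 50% growth inhibition. Three independent experiments, mean ± SEM.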

WIL2-NS cells = assay: MTT cytotoxicity and selectivity index, WIL2-NS cells; assay type: cell-based, human; settings: IC50 WIL2-NS compared to IC50 Jurkat
Jurkat cells [2] = assay: Annexin V-FITC/propidium iodide labelling; assay type: cell-based, human; settings: 24 h, each compound at its IC50, mean ± SEM
Summary of the method: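 Cells were spun at 220 x g for 5 min at 4 °C and washed in chilled PBS. They were stained with Annexin V-FITC in binding buffer for 13 min at room temperature in the dark, then with PI for 2 min. Samples were diluted in binding buffer and analysed by flow cytometry.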

Jurkat cells [3] = assay: Cell cycle checkpoint analysis; assay type: cell-based, human; settings: OC2 at IC50, 2 and 4 h
Jurkat cells [4] = assay: TMRE staining, mitochondrial membrane potential; assay type: cell-based, human
Jurkat cells [5] = assay: DHE staining, intracellular ROS; assay type: cell-based, human; settings: OC2 at IC50, 1-6 h
Jurkat cells [6] = assay: NAC pre-treatment followed by Annexin V-FITC/PI; assay type: cell-based, human; settings: 20 or 50 µM NAC 1 h, then OC2 at IC50 24 h
caspase-9 = assay: CaspGLOW active caspase staining, caspase-9; assay type: cell-based, human; settings: Jurkat, OC2 at IC50, 2 and 4 h
Summary of the method: (§1)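 Jurkat E6-1 cells in RPMI-1640 with 10% FBS at 1 × 10⁶ cells/mL were exposed to the test compound for 2 or 4 h. Cells were washed, resuspended in fresh medium and stained 1 h at 37 °C with a FITC-conjugated inhibitor: IETD-FMK (caspase-8), LEHD-FMK (caspase-9) or DEVD-FMK (caspase-3). After washing, cells were read by flow cytometry. Mean ± SEM of 3 replicates; ANOVA/Tukey versus untreated.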

caspase-8 = assay: CaspGLOW active caspase staining, caspase-8; assay type: cell-based, human; settings: Jurkat, OC2 at IC50, 2 and 4 h
Summary of the method: as §1

caspase-3 = assay: CaspGLOW active caspase staining, caspase-3; assay type: cell-based, human; settings: Jurkat, OC2 at IC50, 4 h
Summary of the method: as §1

p21 = assay: Western blot, p21; assay type: cell-based, human; settings: Jurkat, OC2 at IC50, 0.5-6 h
Summary of the method: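 Jurkat cells at 1 × 10⁶ cells/mL were treated for 0.5 to 6 h, then washed in ice-cold PBS and lysed in RIPA buffer (spun 13500 rpm, 30 min, 4 °C). Protein was measured by Bradford assay and 25 µg per lane run on SDS-PAGE, then transferred to PVDF. Blots were blocked in 5% BSA/TBS-T for 1.5 h, given primary antibody overnight at 4 °C and HRP anti-rabbit for 1 h, then detected by ECL. β-actin served as loading control; band intensity is in arbitrary units, n = 3.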

cleaved-PARP = assay: Western blot, cleaved-PARP; assay type: cell-based, human; settings: Jurkat, OC2 at IC50, 0.5-6 h
Summary of the method: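 Jurkat cells (1 × 10⁶ cells/mL) were treated with the test compound at its IC50 for 0.5–6 h. Cells were washed in ice-cold PBS and lysed in RIPA, and lysates were cleared at 13500 rpm for 30 min at 4 °C; protein was measured by Bradford. 25 µg per lane was run on SDS-PAGE and transferred to PVDF. Membranes were blocked in 5% BSA/TBS-T for 1.5 h, given primary antibody overnight at 4 °C and HRP anti-rabbit for 1 h, and developed by ECL. β-actin served as loading control. Three independent replicates, arbitrary units, mean ± SEM.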

K562 cells = settings: cited from earlier work
[7] = cited from earlier work

Structure (SMILES): COc1cc([C@@H]2c3cc4c(cc3[C@@H](O[C@@H]3O[C@@H]5CO[C@@H](C)O[C@H]5[C@H](O)[C@H]3O)[C@H]3COC(=O)[C@H]23)OCO4)cc(OC)c1O [ETO, Etoposide, reference compound]
- IC50 (Jurkat cells [1]; Homo sapiens, Jurkat): 0.87 ± 0.06 µM

Structure (SMILES): CC(C)N(C(=S)[S][Sn]([S]C(=S)N(C(C)C)C(C)C)([c]1ccccc1)[c]1ccccc1)C(C)C [OC1, Diphenyltin(IV) diisopropyl dithiocarbamate]
- IC50 (Jurkat cells [1]; MTT, mean ± S.E.M): 7.1 ± 0.6 µM
- Selectivity index (SI) (WIL2-NS cells): 0.37
- Percentage of apoptotic events (Jurkat cells [2]): 68.1 ± 4.2%

Structure (SMILES): CC(C)N(C(=S)[S][Sn]([c]1ccccc1)([c]1ccccc1)[c]1ccccc1)C(C)C [OC2, Triphenyltin(IV) diisopropyl dithiocarbamate]
- IC50 (Jurkat cells [1]; MTT, mean ± S.E.M): 0.1 ± 0.01 µM
- Selectivity index (SI) (WIL2-NS cells): 5.5
- Percentage of apoptotic events (Jurkat cells [2]): 55.6 ± 5.0% and 55% and 55.6 ± 4.95%
- Cell cycle distribution (Jurkat cells [3]): halted the Jurkat cell cycle in the G0/G1 phase
- TMRE-negative cells (loss of ΔΨm) (Jurkat cells [4]; OC2 at IC50, 1 h): slight increase in TMRE-negative cells
- TMRE-negative cells (loss of ΔΨm) (Jurkat cells [4]; OC2 at IC50, 2 h): 33.0 ± 4.5%
- TMRE-negative cells (loss of ΔΨm) (Jurkat cells [4]; OC2 at IC50, 4 h): 37.4 ± 2.4%
- TMRE-negative cells (loss of ΔΨm) (Jurkat cells [4]; OC2 at IC50, 6 h): 43.2 ± 5.5%
- Intracellular ROS production (Jurkat cells [5]): time-dependent increase in ROS production
- Apoptotic cells after NAC pre-treatment (Jurkat cells [6]): significantly decreased the number of apoptotic cells
- Cells with active caspase-9 (caspase-9): steadily increased from 2 to 4 h post-treatment
- Caspase-8 activation (caspase-8): remained unchanged compared to the control up to 4 h
- Caspase-3 positive cells (caspase-3): significant increase in caspase-3 positive cells
- p21 protein expression (p21): statistically significant (p < 0.05) at later time points (4 and 6 h)
- Cleaved-PARP protein expression (cleaved-PARP): marked rise (p < 0.05) at 6 h
- ROS levels, K562 (K562 cells; IC50 dose, 6 h): substantial elevation in ROS levels (p < 0.05)
- Apoptotic cells, K562 (K562 cells; at IC50 concentration): 57.1 ± 4.5%
- Cell cycle progression, K562 (K562 cells): blocking cell cycle progression at the S phase checkpoint
- Selectivity index (SI), K562 cells (K562 cells): 1
- IC50 (K562 cells; read-out: IC50 (inhibiting 50% of cell growth), K562 cells): 0.55 µM
- Predicted CaCo2 permeability / intestinal absorption ([7]; ADMETlab prediction): might possess good intestinal absorption
- Inhibition of major CYP450 enzymes (predicted) ([7]; in silico): predicted not to inhibit any major CYP450 enzymes
- Mutagenic and carcinogenic potential (predicted) ([7]; in silico): may lack mutagenic and carcinogenic potential
- P-gp substrate or inhibitor (predicted) ([7]; in silico): unlikely to be a substrate or inhibitor of P-gp
- Skin sensitization or liver injury (predicted) ([7]; in silico): might not cause skin sensitization or liver injury

Structure (SMILES): C=CCN(CC=C)C(=S)[S][Sn]([S]C(=S)N(CC=C)CC=C)([c]1ccccc1)[c]1ccccc1 [OC3, Diphenyltin(IV) diallyl dithiocarbamate]
- IC50 (Jurkat cells [1]; MTT, mean ± S.E.M): 2.8 ± 0.13 µM
- Selectivity index (SI) (WIL2-NS cells): 0.42
- Percentage of apoptotic events (Jurkat cells [2]): 86.7 ± 2.9%

Structure (SMILES): C=CCN(CC=C)C(=S)[S][Sn]([c]1ccccc1)([c]1ccccc1)[c]1ccccc1 [OC4, Triphenyltin(IV) diallyl dithiocarbamate]
- IC50 (Jurkat cells [1]; MTT, mean ± S.E.M): 0.2 ± 0.01 µM
- Selectivity index (SI) (WIL2-NS cells): 1
- Percentage of apoptotic events (Jurkat cells [2]): 84.5 ± 5.3%

Structure (SMILES): CCN(CC)C(=S)[S][Sn]([c]1ccccc1)([c]1ccccc1)[c]1ccccc1 [OC5, Triphenyltin(IV) diethyldithiocarbamate]
- IC50 (Jurkat cells [1]; MTT, mean ± S.E.M): 0.35 ± 0.01 µM
- Selectivity index (SI) (WIL2-NS cells): 0.57
- Percentage of apoptotic events (Jurkat cells [2]): 73.4 ± 4.8%

Source: PMC12722729 (Scientific Reports, 2025)
